# Test results as given in PubChem BioAssay AID489030 (Sanford-Burnham Center for Chemical Genomics, 2010).
# Screen size: about 330,000 compounds; about 2,400 (0.73%) were called active. Rule for the calls: active = inhibition of at least 40% at 20 µM; inactive = the rest. The sample as a whole holds a higher share of actives than the screen did.
# Molecular target: Apoptotic protease-activating factor 1 (Homo sapiens) (UniProt O14727)
# Assay: inhibitors of human Apaf-1 apoptosome, primary screen, biochemical, DEVD-Rh110 fluorescence, uHTS (AID 489030);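 note: plate controls were DMSO wells for no effect and DEVD-CHO caspase inhibitor wells for full effect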
# Conditions: reconstituted apoptosome caspase-3 activity, at 20 µM, active compounds read high
# How it was run: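 Assay system: Apoptosome proteins | Medium: pH 7.5 Hepes buffer with CHAPS, BSA, DTT | Also added: Cytochrome c and DEVD-Rh110 substrate | Times: 30 min plus 50 min, RT | Detection: Rhodamine 110 fluorescence at Ex 480/Em 540 nm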
# Chain of Apoptotic protease-activating factor 1 (Homo sapiens) (O14727 whole entry, looked up): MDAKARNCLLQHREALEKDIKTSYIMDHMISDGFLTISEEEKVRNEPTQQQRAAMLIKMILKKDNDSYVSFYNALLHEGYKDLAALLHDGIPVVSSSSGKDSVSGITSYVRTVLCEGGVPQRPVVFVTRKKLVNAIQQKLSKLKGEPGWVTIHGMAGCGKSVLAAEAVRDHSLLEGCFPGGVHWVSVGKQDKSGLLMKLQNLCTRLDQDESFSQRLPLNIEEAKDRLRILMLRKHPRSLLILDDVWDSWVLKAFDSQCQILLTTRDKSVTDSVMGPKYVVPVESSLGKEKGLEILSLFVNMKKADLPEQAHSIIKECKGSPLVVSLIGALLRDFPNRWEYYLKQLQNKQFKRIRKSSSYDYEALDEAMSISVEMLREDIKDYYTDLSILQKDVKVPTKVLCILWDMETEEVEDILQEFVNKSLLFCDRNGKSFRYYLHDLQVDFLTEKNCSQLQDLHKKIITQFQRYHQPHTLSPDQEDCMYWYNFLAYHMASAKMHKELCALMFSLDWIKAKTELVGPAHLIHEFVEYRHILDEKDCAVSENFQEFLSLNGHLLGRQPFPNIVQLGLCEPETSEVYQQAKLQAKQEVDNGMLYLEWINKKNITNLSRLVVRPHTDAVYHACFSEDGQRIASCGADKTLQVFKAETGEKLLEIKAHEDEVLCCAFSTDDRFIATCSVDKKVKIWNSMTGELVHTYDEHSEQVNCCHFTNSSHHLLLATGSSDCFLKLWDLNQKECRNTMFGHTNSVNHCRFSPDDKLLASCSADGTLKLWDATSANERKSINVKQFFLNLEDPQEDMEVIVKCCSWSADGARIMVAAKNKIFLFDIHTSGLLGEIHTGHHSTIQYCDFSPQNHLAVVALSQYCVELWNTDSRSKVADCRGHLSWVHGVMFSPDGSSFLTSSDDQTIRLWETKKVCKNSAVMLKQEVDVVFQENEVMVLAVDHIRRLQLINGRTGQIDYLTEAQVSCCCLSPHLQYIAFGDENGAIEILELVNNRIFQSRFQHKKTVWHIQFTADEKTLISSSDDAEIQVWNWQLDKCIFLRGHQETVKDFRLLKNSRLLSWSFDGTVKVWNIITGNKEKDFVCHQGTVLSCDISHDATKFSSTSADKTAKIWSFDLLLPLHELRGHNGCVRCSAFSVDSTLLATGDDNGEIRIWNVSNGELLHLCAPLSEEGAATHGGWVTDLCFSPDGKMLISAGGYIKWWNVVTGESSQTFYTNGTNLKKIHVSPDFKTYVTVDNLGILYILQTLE
row,Compound,inhibition
1,CCCCCCCCCCCCn1ccc(=N)cc1,43.9% (active)
2,CCCCCn1c(=O)c(C(=O)Nc2c(C)n(C)n(-c3ccccc3)c2=O)c(O)c2ccccc21,46.4% (active)
3,COc1cc(Cn2c(N)c(C(=O)NCc3ccco3)c3nc4ccccc4nc32)cc(OC)c1OC,96.1% (active)
4,CCOc1ccc(CN(CCCl)CCCl)cc1C(=O)OC,-1.62% (inactive)
5,CN(C)/C=C(\C=[N+](C)C)c1[nH]ncc1[N+](=O)[O-],-1.23% (inactive)
6,CC(=O)NC(=O)NC(C)Cc1ccccc1 (stereo not given),-10.3% (inactive)
7,COC(=O)C1=C(c2ccc(F)cc2F)C[C@@H]2CC[C@H]1N2C(=O)NC1CC1,3.15% (inactive)
8,CCCn1c(C(=O)c2ccccc2OC)nc2ccccc21,6.27% (inactive)
9,CC/C(=N\NC(=O)c1ccccc1O)c1c(O)n(Cc2ccccc2)c(=O)[nH]c1=O,-8.27% (inactive)
10,CC(Cc1ccccc1)NC=O (stereo not given),5.78% (inactive)
11,O=C(Cc1ccc(Cl)cc1)NCCN1CCN(C(=O)Cc2ccc(Cl)cc2)CC1,-6.49% (inactive)
12,CCCCn1c(=O)c(C(=O)Nc2ccccc2Cl)c(O)c2ccccc21,-6.34% (inactive)
13,Cn1c(O)c(C=NCCN2CCNCC2)c(=O)n(C)c1=O,6.24% (inactive)
14,CC(Cc1ccccc1)NCCC(c1ccccc1)c1ccccc1 (stereo not given),41.5% (active)
15,C=CCN1C(=O)NC(=O)/C(=C/c2ccc(OCC(=O)Nc3ccc(C)cc3)cc2)C1=O,8.4% (inactive)
16,COC(=O)C1=C(c2ccccc2)C[C@@H]2CC[C@H]1N2C(=O)NCc1ccco1,3.27% (inactive)
17,CNC(=O)N(C)c1nnc(C(C)(C)C)s1,-10.6% (inactive)
18,CCOC(=O)c1c(N)n(CCN2CCOCC2)c2nc3ccccc3nc12,-3.48% (inactive)
19,CNCC(O)c1cc(F)c(OCc2ccccc2)c(OCc2ccccc2)c1F (stereo not given),45.9% (active)
20,CC(=C1C(=O)c2ccccc2C1=O)N1CCN(CCN=Cc2c(O)n(C)c(=O)n(C)c2=O)CC1,1.31% (inactive)
21,CCc1nc2ccccc2c(=O)n1-c1cccc(OC)c1,-11.3% (inactive)
22,Cc1cccc(-n2c(O)c(/C=N/N3CCOCC3)c(=O)[nH]c2=S)c1,3.6% (inactive)
23,c1ccc2sc(N3CCNCC3)nc2c1,-11.3% (inactive)
24,COC(=O)C1=C(c2c(C)noc2C)C[C@@H]2CC[C@H]1N2C(=O)NCc1ccc2c(c1)OCO2,1.57% (inactive)
25,CCCCCn1c(=O)c(C(=O)NCc2ccccc2)c(O)c2ccccc21,-34.9% (inactive)
26,CCOC(=O)C(O)(c1ccc(NC(=O)c2ccco2)c(OC)c1)C(F)(F)F (stereo not given),5.81% (inactive)
27,CN(C)C(=O)Oc1ccc(NC(=O)N2CCOCC2)cc1,-15% (inactive)
28,CCOC(=O)c1c(N)n(Cc2ccccc2)c2nc3ccccc3nc12,79.9% (active)
29,CC(C)c1c(CN(C)C(C)Cc2ccccc2)n(C)n(-c2ccccc2)c1=O (stereo not given),9.08% (inactive)
30,COC(=O)CN1C(=O)C2(C(C(=O)OC)=C(N)Oc3ccccc32)C2=C1CC(C)(C)CC2=O (stereo not given),-21% (inactive)
